PRMT1 inh: PRMT1 methyltransferase inhibitors, primary screen, biochemical, fluorescence polarization. Protein arginine N-methyltransferase 1 (Homo sapiens), Q99873. recombinant PRMT1, activity-based probe fluorescence polarization. inhibition, % at 2.79 µM. 370,000 tested, 1.3% active;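 active means inhibition above about 21% made by adding two undisclosed values, limit read from the data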
PAD4 inh: human PAD4 inhibitors, primary screen, biochemical, fluorescence polarization, 1536-well format. Protein-arginine deiminase type-4 (Homo sapiens), Q9UM07. recombinant PAD4, RCA probe fluorescence polarization. inhibition, % at 6.36 µM. 330,000 tested, 0.41% active;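 active means percent inhibition above a cutoff equal to the mean of all tested compounds plus 3 SD, cut at about 15% in these data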;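 further: 0% = PAD4 with RCA probe and DMSO and 100% = probe without PAD4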
TCR-CD3 inh: inhibitors of human TCR-CD3 interaction, primary screen, biochemical, fluorescence, TAMRA-labeled TCR probe. inhibition, % at 9.4 µM. 360,000 tested, 0.37% active. AID 651800, 2012; in the data active means inhibition above about 19%;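 further: recombinant mutant TCR 2C K166C tagged with TAMRA read by polarization; 0% = receptor in buffer alone and 100% = receptor with positive control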
mABHD4 FP: ABHD4 inhibitors, primary screen, biochemical, fluorescence polarization, mouse. (Lyso)-N-acylphosphatidylethanolamine lipase (Mus musculus), Q8VD66. purified mABHD4, FP-Rh probe fluorescence polarization. inhibition, % at 8.92 µM. 370,000 tested, 0.54% active;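 active means inhibition exceeding the mean over every tested compound plus 3 SD, cut at about 30% in these data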;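 further: 0% = plate median of compound wells and 100% = S159A mutant with DMSO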
Target sequence (Q8VD66 whole entry, looked up): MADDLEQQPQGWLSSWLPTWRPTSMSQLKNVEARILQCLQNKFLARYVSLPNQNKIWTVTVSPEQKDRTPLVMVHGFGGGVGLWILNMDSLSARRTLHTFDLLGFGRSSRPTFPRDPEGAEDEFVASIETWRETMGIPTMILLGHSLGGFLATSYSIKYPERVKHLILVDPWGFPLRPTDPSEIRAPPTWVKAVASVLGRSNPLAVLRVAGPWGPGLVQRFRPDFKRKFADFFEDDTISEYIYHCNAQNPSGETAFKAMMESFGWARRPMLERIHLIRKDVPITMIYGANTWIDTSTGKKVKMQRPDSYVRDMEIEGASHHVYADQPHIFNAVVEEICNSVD
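system = mouse ABHD4 enzyme, wild type | medium = HEPES pH 7.0, NaCl, Pluronic buffer | also added = FP-Rh probe | incubation = Enzyme–compound pre-incubation 45 min, then probe 60 min, both 25 °C | technique = fluorescence polarization, excitation 525 nm, emission 598 nm, BODIPY TMR filters | controls = S159A mutant high control, sample median low control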
SIAE inh: human SIAE inhibitors, primary screen, biochemical, fluorescence polarization, FP-Rh probe, 1536-well HTS | SIAE FP-Rh probe binding | AID 1053197, 2014 | Sialate O-acetylesterase (Homo sapiens), Q9HAT2 | 370,000 tested, 0.69% active | inhibition, % at 9.66 µM;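 active means inhibition above a cutoff: mean of compounds within the control limits plus 3 SD of those, cut at about 17% in these data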;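 further: 0% = plate median of compound wells and 100% = probe without SIAE protein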
HTRA1 inhibitor: HTRA1 serine protease inhibitors, primary screen, biochemical, fluorescence polarization, HTS; Q92743; recombinant HTRA1, FP-rhodamine activity-based probe; inhibition, % at 5.96 µM; 340,000 tested, 0.5% active; AID 504803, 2011; in the data active means inhibition above about 36%;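 further: 0% = enzyme with DMSO and 100% = wells lacking enzyme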
SIAE inh conf: human SIAE inhibitors, retest, confirmation, biochemical, fluorescence polarization, FP-Rh probe, triplicate; shares compounds with SIAE inh; SIAE FP-Rh activity-based probe; inhibition, % at 9.66 µM; 2,300 tested, 13% active;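 active means mean inhibition of the replicates above the hit cutoff set in the primary screen, cut at about 17% in these data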;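 further: 0% = SIAE with DMSO and probe and 100% = probe without SIAE; inhibitors lower polarization as more probe stays unbound to SIAE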
* hit, by the source's call; . = no result given. Only some compounds are listed: those with a hit (about 2.9% of all), similar ones and a draw of the others.

SMILES	PRMT1 inh	PAD4 inh	TCR-CD3 inh	mABHD4 FP	SIAE inh	HTRA1 inhibitor	SIAE inh conf
O=C(O)c1cccc2c1C(=O)c1ccccc1C2=O	3	-2	-2	5	2	2	.
Cc1cc(C)nc(SCCS(=O)(=O)Cc2ccc(Cl)cc2)n1	0	-1	3	1	20*	-5	-3
CCOC(=O)c1c(C)[nH]c(=S)c(C#N)c1-c1ccc(OC)cc1	13	2	2	0	0	-12	.
COc1cccc(NC(=S)Nc2cc(C(=O)O)ccc2N2CC3CC(C2)c2cccc(=O)n2C3)c1 (centres undefined)	0	-4	-3	6	18*	3	3
O=C(NNc1ccccc1C(F)(F)F)c1sccc1Br	-4	0	7	-1	25*	-6	-3
Cc1c[nH]c2cccc(-c3c(Cl)cccc3Cl)c12	8	.	.	-13	5	.	.
Cc1ccc(NC(=O)Cn2c(CCC(=O)O)ccc2-c2cccs2)cc1Cl	4	-8	-4	-2	126*	-24	1
Cc1ccc(-c2nc(Nc3ccc(N4CCOCC4)cc3)c3ccccc3n2)cc1	-2	1	-4	2	21*	.	14
COc1cc(CNc2cc(C)ccc2C)cc(OC)c1OC	0	-2	2	-5	24*	3	0
Cc1c(C(=O)Nc2ccccc2)c2ccc(C(F)(F)F)cc2n1O	-1	-3	4	-5	25*	.	29*
O=S(N1CCc2ccccc21)C12CC3CC(CC(C3)C1)C2 (centres undefined)	-1	-4	2	5	23*	-3	-2
CC(=O)Oc1c2occc2cc2ccc(=O)oc12	2	-5	0	14	20*	14	2
CCCCNC(=O)C[C@H]1C[C@@]2(C(=O)OC)C(=C[C@H](COCc3ccccc3)O[C@@H]2C)N(Cc2ccco2)C1=O	-3	.	.	4	6	.	.
CN(C)c1ccc(NC(=O)CSc2nc(N)c(C(=O)Nc3ccc(N(C)C)cc3)s2)cc1	8	2	-2	4	20*	5	9
O=C(O)CCCn1cc(NC(=O)c2cccc(F)c2)cn1	-4	1	4	0	20*	12	1
O=C(COC(=O)c1ccc(Sc2ncn[nH]2)c([N+](=O)[O-])c1)Nc1cccc(Cl)c1F	3	.	.	-4	-3	.	.
CC(=O)Nc1nc(C)c(-c2csc(Nc3cccc(C(C)=O)c3)n2)s1	8	-3	-12	21	42*	12	65*
CCOCCCNC(=S)Nc1ccc2nc(N3CCOCC3)cc(C)c2c1	0	-20	-2	6	17*	7	2
CC(=O)N1c2ccccc2Sc2ccccc21	1	.	1	0	5	-1	.
Nc1ccc2nc(-c3ccc(Cl)cc3)[nH]c2c1	-3	-4	-1	15	54*	33	4
Cc1ccccc1C(=O)N[C@H](C(=O)N1CCC[C@H]1C(=O)NCc1ccccc1)c1ccccc1	-2	.	7	3	-1	.	.
Cc1cccc(-c2cccc3c4c([nH]c23)[C@@H]2C[C@H](N(C)C(=O)NC3CCCCC3)[C@H]([C@H](C)O)CN2CC4)c1	5	.	.	5	-3	.	.
COc1cc([C@@H]2[C@H]3CN(C)CC=C3C(C#N)=C(N)C2(C#N)C#N)cc2c1OCO2	4	-1	-3	16	2	11	.
C#CCCC(=O)Nc1sc2c(c1-c1nc3ccccc3s1)CCN(C(C)C)C2	16	.	.	7	-3	.	.
COc1ccc(NC(=O)Nc2cc(F)ccc2C)cc1	-3	-2	9	-3	20*	2	-1
SMILES	PRMT1 inh	PAD4 inh	TCR-CD3 inh	mABHD4 FP	SIAE inh	HTRA1 inhibitor	SIAE inh conf
Nc1ccc(C(=O)N/N=C/c2sc(N3CCOCC3)nc2-c2ccccc2)cc1	1	1	-2	14	17*	11	4
O=C(Nc1cccc(C(F)(F)F)c1)OCCCN1CCC2(CCC(c3ccccc3)CC2)C1=O (centres undefined)	-6	.	.	-10	1	.	.
O=C(COC(=O)c1ccccc1O)Nc1ccc(N2CCOCC2)cc1	3	-7	-3	-4	17*	12	-1
Cc1cc(C)cc(NC(=O)Cn2cc3c(n2)CCCCC3)c1	.	-1	.	.	.	.	.
C[C@H](CO)N1C[C@H](C)[C@@H](CN(C)S(=O)(=O)c2ccc(F)cc2)Oc2ccc(NC(=O)Nc3ccccc3)cc2C1=O	-2	-3	2	-15	-9	-21	.
CC(=O)N1CCN(C2c3cccc4cccc(c34)C2NS(=O)(=O)c2ccccc2)CC1 (centres undefined)	0	-7	-2	-4	24*	3	-3
COc1ccc([C@@]23CCN=C2c2[nH]c4ccccc4c2CCN3)c(N)c1	5	.	.	11	19*	.	2
COc1ccc(NC(=O)N(C)C[C@H]2OCc3cnnn3CCCC(=O)N([C@H](C)CO)C[C@@H]2C)c(OC)c1	4	.	-3	-2	21*	.	0
COCC#Cc1ccc(CC[C@H]2O[C@H]3CC[C@@H](CO)O[C@H]3C[C@H]2n2cc(C3CC3)nn2)cc1	-3	.	.	-6	-3	.	.
CN(C)c1ccc(C(CNC(=O)c2ccc(C#N)cc2)c2c[nH]c3ccccc23)cc1 (centres undefined)	-1	0	-5	-1	24*	17	7
O=C(Nc1ccc(N2CCOCC2)cc1)c1ccc2nc(-c3ccco3)c(-c3ccco3)nc2c1	2	-2	0	12	-6	0	.
CC(=O)N/C(=C\c1ccccc1)C(=O)OCC(=O)Nc1ccc(C)c(S(=O)(=O)N(C)C)c1	2	3	7	-6	21*	-10	1
CC1=C(C(=O)O)N2C(=O)C(NC(=O)c3ccccc3Cl)C2SC1 (centres undefined)	8	-4	4	2	2	7	.
O=C(c1cccc(F)c1F)N1CCCC(c2nc(-c3cccs3)no2)C1 (centres undefined)	4	.	.	-2	1	.	.
C[C@@H](/C=C/C(=O)OC(C)(C)C)Sc1ccc(C(C)(C)C)cc1	2	.	.	-1	-5	.	.
CCOCCCNC(=O)CN1C(=O)CSc2cc(S(=O)(=O)N3CCCCCC3)ccc21	-2	-1	9	4	31*	4	0
O=C(Cc1c[nH]c2ccccc12)Nc1ccc(Nc2cccnc2)c(-c2ccc(Oc3ccccc3)cc2)c1	-1	.	1	9	18*	.	6
